In publication PMC9359741 (Clinical Cancer Research, 2022):
Values joined by “and” are separate entries in the source; they are usually repeats but may differ in a detail not shown here. Identical values can stand only once.

What was measured:
Assay type in all cases: in vivo, human
[1] = Phase 2 plasma pharmacokinetics of ARRY-382 and metabolites; details: for RAUC (accumulation ratio), geometric mean (geometric %CV) / Ctrough, geometric mean (geometric %CV) / RCmax (accumulation ratio), geometric mean (geometric %CV): Cycle 2 day 1, 300 mg; for AUC(0-t) / AUC / Cmax / Tmax: human, plasma, oral, 300 mg; for AUC(0-t): AUClast; for AUC(0-t) / AUC / Cmax: geometric mean (geometric %CV); for AUC: AUCtau; for Tmax: median (range)
How it was run: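 Blood was collected for plasma test compound and its N-oxide, N-desmethyl and sulfate metabolites. Trough samples were taken ≤120 min before the oral dose on cycle 1 day 15 and day 1 of cycles 3–6. Doses were 200–400 mg QD in Phase 1b and 300 mg QD in Phase 2. Non-compartmental parameters were estimated per patient in the PK set, reported as geometric mean (geometric %CV) and Tmax as median (range).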

[2] = system: pancreatic ductal adenocarcinoma (PDA); assay: Phase 2 efficacy
How it was run: (§1)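 Oral test compound 300 mg QD plus anti-PD-1 antibody 200 mg IV Q3W. PD-1/PD-L1 IR cohort: progression on anti-PD-1/PD-L1 (RECIST or irRC). prOVCA cohort: progression ≤6 months after ≥4 platinum cycles. PDA cohort: ≥1 prior systemic line. Investigator assessed best response per RECIST v1.1 and irRC. ORR used confirmed responses with Clopper–Pearson 95% CI; all dosed patients. Screening tissue was profiled for MSI/MMR, TMB and gene expression.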

CSF-1R = assay: Phase 1b pharmacodynamic biomarkers
How it was run: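 Blood was drawn for serum CSF-1 and CTX, plus serum osteoprotegerin and non-classical monocytes in Phase 2. Urine was collected for NTX. Samples were taken pre-dose on cycle 1 days 1, 8 and 15, on day 1 of later cycles and at discontinuation. Mean change on cycle 1 day 15 versus cycle 1 day 1 was summarized descriptively, with outliers excluded.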

[3] = system: PD-1/PD-L1 inhibitor-refractory advanced solid tumors; assay: Phase 2 efficacy; details: PD-1/PD-L1 IR
How it was run: as §1

[4] = Cycle 1 day 1, PD-1/PD-L1 IR, n = 18
[5] = Cycle 2 day 1, PD-1/PD-L1 IR, n = 6

SMILES: Cc1cccc(Cn2nc(C3CC3)c3c(NC(=O)c4cnc5cc(OCCN6CCN(C)CC6)ccn45)cccc32)n1 [ARRY-382]
- RAUC (accumulation ratio), geometric mean (geometric %CV) ([1]; Overall): 2.49 (35.6)
- Ctrough, geometric mean (geometric %CV) ([1]; Overall, n = 15): 796 (86.9) ng/mL
- RCmax (accumulation ratio), geometric mean (geometric %CV) ([1]; Overall, n = 15): 2.06 (41.9)
- RAUC (accumulation ratio), geometric mean (geometric %CV) ([1]; PD-1/PD-L1 IR, n = 3): 2.67 (36.2)
- Ctrough, geometric mean (geometric %CV) ([1]; PD-1/PD-L1 IR, n = 6): 878 (70.1) ng/mL
- RCmax (accumulation ratio), geometric mean (geometric %CV) ([1]; PD-1/PD-L1 IR, n = 6): 2.52 (39.9)
- RAUC (accumulation ratio), geometric mean (geometric %CV) ([1]; PDA, n = 3): 3.41 (23.6)
- Ctrough, geometric mean (geometric %CV) ([1]; PDA, n = 4): 1,480 (17.5) ng/mL
- RCmax (accumulation ratio), geometric mean (geometric %CV) ([1]; PDA, n = 4): 2.07 (53.6)
- RAUC (accumulation ratio), geometric mean (geometric %CV) ([1]; prOVCA, n = 4): 1.87 (16.7)
- Ctrough, geometric mean (geometric %CV) ([1]; prOVCA, n = 5): 438 (86.5) ng/mL
- RCmax (accumulation ratio), geometric mean (geometric %CV) ([1]; prOVCA, n = 5): 1.62 (24.7)
- AUC(0-t) ([1]; Cycle 1 day 1, Overall, n = 55): 6310 ng·h/mL
- AUC(0-t) [1, 4]: 6320 ng·h/mL
- AUC(0-t) ([1]; Cycle 1 day 1, PDA, n = 26): 6350 ng·h/mL
- AUC(0-t) ([1]; Cycle 1 day 1, prOVCA, n = 11): 6210 ng·h/mL
- AUC(0-t) ([1]; Cycle 2 day 1, Overall, n = 15): 28500 ng·h/mL
- AUC(0-t) [1, 5]: 26600 ng·h/mL
- AUC(0-t) ([1]; Cycle 2 day 1, PDA, n = 4): 47100 ng·h/mL
- AUC(0-t) ([1]; Cycle 2 day 1, prOVCA, n = 5): 20700 ng·h/mL
- AUC ([1]; Cycle 2 day 1, Overall, n = 15): 30600 ng·h/mL
- AUC [1, 5]: 32100 ng·h/mL
- AUC ([1]; Cycle 2 day 1, PDA, n = 4): 47100 ng·h/mL
- AUC ([1]; Cycle 2 day 1, prOVCA, n = 5): 20700 ng·h/mL
- Cmax ([1]; Cycle 1 day 1, Overall, n = 55): 1270 ng/mL
- Cmax [1, 4]: 1240 ng/mL
- Cmax ([1]; Cycle 1 day 1, PDA, n = 26): 1290 ng/mL
- Cmax ([1]; Cycle 1 day 1, prOVCA, n = 11): 1260 ng/mL
- Cmax ([1]; Cycle 2 day 1, Overall, n = 15): 2080 ng/mL
- Cmax [1, 5]: 2130 ng/mL
- Cmax ([1]; Cycle 2 day 1, PDA, n = 4): 2820 ng/mL
- Cmax ([1]; Cycle 2 day 1, prOVCA, n = 5): 1580 ng/mL
- Tmax [1, 4]: 1.97 h
- Tmax ([1]; Cycle 1 day 1, prOVCA, n = 11): 2 h
- Tmax [1, 5]: 2 h
- Tmax ([1]; Cycle 2 day 1, PDA, n = 4): 3.03 h
- Median OS ([2]; PDA): 2.2 (95% CI, 1.5–4.9) months
- Median PFS ([2]; PDA): 1.4 (95% CI, 0.9–2.8) months
- Median irPFS per irRC ([2]; PDA): 1.3 (95% CI, 0.9–2.7) months
- DOR of confirmed PR ([2]; PDA cohort, 1 patient (MSI-Stable, TMB-Low, PD-L1 negative)): 2.4 months
- Best overall response: CR ([2]; PDA, N = 27): 0 (0.0) n (%)
- Best overall response: NE ([2]; PDA, N = 27): 14 (51.9) n (%)
- Best overall response: PD ([2]; PDA, N = 27): 7 (25.9%) n (%) and 7 (25.9) n (%)
- Best overall response: PR ([2]; PDA, N = 27): 1 (3.7) n (%)
- Best overall response: SD ([2]; PDA, N = 27): 5 (18.5) n (%)
- Immune-related best overall response: CR ([2]; PDA, N = 27): 0 (0.0) n (%)
- Immune-related best overall response: NE ([2]; PDA, N = 27): 19 (70.4) n (%)
- Immune-related best overall response: PD ([2]; PDA, N = 27): 0 (0.0) n (%)
- Immune-related best overall response: PR ([2]; PDA, N = 27): 1 (3.7) n (%)
- Immune-related best overall response: SD ([2]; PDA, N = 27): 7 (25.9) n (%)
- ORR, % (95% CI) ([2]; confirmed, PDA, N = 27): 3.7 (0.1–19.0) %
- ir-ORR, % (95% CI) ([2]; confirmed, PDA, N = 27): 3.7 (0.1–19.0) %
- Change in mean CTX or NTX (CSF-1R; cycle 1 day 15 compared with cycle 1 day 1): no changes
- Increase in mean serum CSF-1 (CSF-1R; cycle 1 day 15 versus cycle 1 day 1, P < 0.05): 4.5 fold
- Median OS [3]: 12.4 (95% CI, 3.6–NR) months
- Median PFS [3]: 1.6 (95% CI, 1.3–4.4) months
- Median irPFS per irRC [3]: 1.5 (95% CI, 1.3–4.3) months
- Best overall response: CR ([3]; N = 19): 0 (0.0) n (%)
- Best overall response: NE ([3]; N = 19): 2 (10.5) n (%)
- Best overall response: PD ([3]; N = 19): 9 (47.4%) n (%) and 9 (47.4) n (%)
- Best overall response: PR ([3]; N = 19): 0 (0.0) n (%)
- Best overall response: SD ([3]; N = 19): 8 (42.1%) n (%) and 8 (42.1) n (%)
- Immune-related best overall response: CR ([3]; N = 19): 0 (0.0) n (%)
- Immune-related best overall response: NE ([3]; N = 19): 11 (57.9) n (%)
- Immune-related best overall response: PD ([3]; N = 19): 1 (5.3) n (%)
- Immune-related best overall response: PR ([3]; N = 19): 0 (0.0) n (%)
- Immune-related best overall response: SD ([3]; N = 19): 7 (36.8) n (%)
- ORR, % (95% CI) ([3]; confirmed, N = 19): 0.0 (0.0–17.6) %
- ir-ORR, % (95% CI) ([3]; confirmed, N = 19): 0.0 (0.0–17.6) %
